# Runt-CBFb FRET: inhibitors of human RUNX1 Runt domain binding to CBFb | Cerulean-Runt/Venus-CBFb FRET ratio 530/480, 1 h | inhibition, % at 20 µM | 0.46% of 220,000 active;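 active = inhibition over about 50% at 20 µM in the single-dose screen, limit read from the data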;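 also: 0% = DMSO wells and 100% = excess unlabeled CBFb competitor control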
#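 Schedule: protein complex preformed 1 h, compound exposure 1 h, room temperature, dark; test system: Cerulean-labeled Runt domain protein; amount: 100 nM per protein; buffer or medium: Tris 50 mM pH 7.5, KCl, K2SO4, 0.01% BSA; read-out: loss of energy transfer signal; detection: FRET fluorescence; controls: 5 µM unlabeled CBFb as full-inhibition high control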
# Runt-SMMHC FRET: Runt domain-CBFb-SMMHC interaction inhibition; inhibition, % at 20 µM; Cerulean-Runt/Venus-CBFb-SMMHC FRET ratio 530/480, 1 h; AID 1434; 0.74% of 220,000 active; Q01196+Q13951;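 active = mean inhibition across duplicate retests at 20 µM reaching about 50%, limit read from the data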;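 also: 0% = DMSO wells and 100% = wells with excess untagged CBFb-SMMHC; inhibitors lower the FRET ratio by blocking Runt binding to CBFb-SMMHC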
# Hck-Nef inh: inhibitors of human Hck kinase activated by Nef | Recombinant Hck-YEEI plus Nef, Z-Lyte FRET kinase assay | 0.68% of 220,000 active | P08631 | inhibition, % at 20 µM;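 active = Hck-Nef kinase inhibition above about 50%, limit read from the data; inactive = inhibition below that limit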;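 also: 0% = DMSO with Hck plus Nef and 100% = Hck alone without Nef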
# Target sequence (P08631 whole entry, looked up): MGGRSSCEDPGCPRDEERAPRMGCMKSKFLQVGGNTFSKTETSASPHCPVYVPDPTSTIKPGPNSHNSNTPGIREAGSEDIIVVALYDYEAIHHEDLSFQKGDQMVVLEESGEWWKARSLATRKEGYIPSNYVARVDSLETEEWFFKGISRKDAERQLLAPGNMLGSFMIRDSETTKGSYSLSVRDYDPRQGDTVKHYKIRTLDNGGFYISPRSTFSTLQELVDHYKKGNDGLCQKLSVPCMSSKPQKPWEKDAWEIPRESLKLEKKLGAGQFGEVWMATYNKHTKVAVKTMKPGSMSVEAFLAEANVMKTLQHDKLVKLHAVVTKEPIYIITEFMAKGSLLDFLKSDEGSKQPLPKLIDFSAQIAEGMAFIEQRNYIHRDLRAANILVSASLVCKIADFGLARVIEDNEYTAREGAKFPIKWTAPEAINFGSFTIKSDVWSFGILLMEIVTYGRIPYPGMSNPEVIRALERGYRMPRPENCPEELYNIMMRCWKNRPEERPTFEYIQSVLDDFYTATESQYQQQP
# RanGTP-Imp inh: inhibitors of RanGTP-importin-beta interaction, primary screen, biochemical, FRET, CFP-Ran, YFP-importin-beta, homogeneous | cell-free CFP-Ran/YFP-importin-beta FRET ratio | inhibition, % (no concentration beside the values) | 1.1% of 300,000 active;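 active = more than half of the replicate wells show a fall in the fluorescence ratio signal beyond about 16%, limit read from the data, passing the limit was not always enough; inconclusive = exactly half of the replicate wells pass the set limit; inactive = fewer than half of replicates pass the limit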;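 also: 0% = DMSO wells and 100% = Ran loaded with GDP instead of GTP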
# * = called active by the depositor; u = inconclusive; x = no result shown; + = active, no number. An excerpt weighted towards active compounds, which were near 1.9% of everything screened.
SMILES,Runt-CBFb FRET,Runt-SMMHC FRET,Hck-Nef inh,RanGTP-Imp inh
Cc1ccc(NC(=O)c2ccc(-n3cncn3)c([N+](=O)[O-])c2)cc1,-1.2,-2.2,2.9,26.0*
NC(=O)C1CCN(C(=O)Nc2csc3ccccc23)CC1,0.3,4.7,3.7,2.1
CCN1CCc2c(sc(NC(=O)c3ccc(S(=O)(=O)N4CCCC4)cc3)c2C(=O)NC)C1,x,x,x,45.7*
Cc1ccc(S(=O)(=O)Nc2cccc(Cl)c2)cc1NC(=O)c1cccnc1,-1.4,0.7,24.4,62.3*
Cc1c(NC(=O)CN2C(=O)NC(CCc3ccccc3)C2=O)c(=O)n(-c2ccccc2)n1C (stereo unspecified),0.3,2.3,-7.3,34.2*
CN(C)CCCn1c(N)c(S(=O)(=O)c2ccccc2)c2nc3ccccc3nc21,8.3,15.0,85.0*,0.5
c1ccc(-c2nc(N3CCCCC3)nc3ccccc23)cc1,34.6,118.4*,6.1,40.9*
NC(=O)c1sc2nc3c(c(-c4ccco4)c2c1N)CCCC3,7.8,-23.3,1.1,0.6
CCCCCc1c(O)nc(SCC(=O)O)[nH]c1=O,x,x,0.4,x
CCOC(=O)c1cc(C#N)c(SCC(=O)c2cc(C#N)c(SC)nc2C)[nH]c1=O,15.7,35.5,1.4,60.4*
Nc1ncnc2c1nc(Br)n2[C@@H]1O[C@@H]2COP(=O)(O)O[C@H]2[C@H]1O,x,x,x,-1.7
Cc1cc(=O)oc2cc(OC(C)C(=O)O)c(Cl)cc12 (stereo unspecified),0.3,46.9,1.3,-2.0
CCc1ccccc1NC(=O)NC1CC2CCC(C1)N2Cc1ccco1 (stereo unspecified),0.2,2.6,19.2,5.5
CCCS(=O)(=O)c1c(S(=O)(=O)CCC)c2cnccn2c1C(=O)c1ccc(OC)cc1,-2.2,-0.6,7.7,-1.4
O=c1[nH]cc(NCCc2ccccc2)c(=O)[nH]1,8.6,16.5,29.1,43.2*
C#CCn1c(=NC(=O)c2cc(-c3cccs3)nc3ccccc23)sc2cc(S(N)(=O)=O)ccc21,-59.0,-41.0,8.1,12.1
Fc1ccc(-c2cc(C(F)(F)F)n3ncnc3n2)cc1,1.9,1.0,19.6,3.2
Cc1ccc(C2C3=C(CCCC3=O)Nc3[nH]c(=S)[nH]c(=O)c32)cc1 (stereo unspecified),48.0,60.1*,-25.1,2.8
CC(C(=O)O)n1c2ccccc2c2cnn(C)c(=O)c21 (stereo unspecified),x,x,x,3.2
CCOC(=O)C1=C(CSc2nc3c(cc2C#N)CN(C)CC3)OC(N)=C(C#N)C1c1ccc(Cl)cc1 (stereo unspecified),23.4,58.6*,3.8,26.9*
CC1=CC(c2ccc(Cl)cc2)n2nc(NC(=O)c3ccccc3)nc2N1 (stereo unspecified),1.4,-3.4,9.0,-2.7
O=C(Nc1ccc(S(=O)(=O)N2CCOCC2)cc1)c1ccc(Br)o1,-0.6,3.2,0.0,-3.5
CCCN1CCc2c(sc(NC(=O)CCS(=O)(=O)c3ccccc3)c2C(=O)OC)C1,x,x,x,154.6*
CC(C)NC(=S)n1cc(C(=O)c2cc(Cl)cc(Cl)c2O)cn1,x,x,x,21.4*
COc1ccc(C2(C)NC(=O)N(CC(=O)Nc3ccc(Br)c(C)c3)C2=O)cc1OC (stereo unspecified),x,x,x,21.3*
SMILES,Runt-CBFb FRET,Runt-SMMHC FRET,Hck-Nef inh,RanGTP-Imp inh
CCSc1sccc1C1C(C#N)=C(N)N(c2cccnc2)C2=C1C(=O)CCC2 (stereo unspecified),44.6,66.2*,0.1,u
O=c1oc2cc(O)ccc2cc1S(=O)(=O)c1ccccc1,x,x,x,133.3*
COc1ccc(CNC(=O)C2CCC(=O)N(CCCN3CCCC3=O)C2)c(OC)c1 (stereo unspecified),x,x,x,0.2
Cc1ccc(/C=N/NC(=O)c2nnn(-c3nonc3N)c2-c2cccs2)cc1,x,x,x,189.5*
COCCCNC(=O)c1c(N)n(-c2ccc(S(N)(=O)=O)cc2)c2nc3ccccc3nc12,56.8*,81.6*,10.7,61.0*
Cc1cc(C)cc(N(C(C)C(=O)NCCC2=CCCCC2)S(C)(=O)=O)c1 (stereo unspecified),-0.5,-2.9,0.6,-3.2
CN1C(=O)/C(=C/c2coc3ccc(O)cc3c2=O)SC1=S,-1.9,-8.6,5.7,u
CC1CCCN(c2sc(S(C)(=O)=O)nc2S(=O)(=O)c2ccc(Cl)cc2)C1 (stereo unspecified),x,x,x,4.8
CCc1nnc(NC(=O)CSc2nnc(-c3ccccc3O)n2CC)s1,0.4,-1.0,-2.1,5.0
CCOC(=O)/C=C(\C)Sc1cc(O)c2ccccc2c1O,26.9,60.9*,-167.3,x
c1cnn(-c2cncc(-n3cccn3)n2)c1,0.9,-0.8,0.2,-3.0
C#Cc1ccc([C@@H]2C=C(C(=O)OCC=C)O[C@H](OCCCCO)C2)cc1,-9.3,-3.4,34.1,-3.1
c1ccc2[nH]c(SN3CCOCC3)nc2c1,3.6,62.0*,-1.6,x
O=C(O)C(=O)/C(=C\c1cccc2ccccc12)c1ccc2ccccc2n1,18.6,80.2*,1.0,62.8*
CCOC(=O)c1cc2c(=O)n3cccc(C)c3nc2n(Cc2ccco2)c1=NC(=O)c1cccnc1,102.2*,62.6*,14.7,x
Cc1nn(C(C)(C)C)c(NC(=O)c2ccccc2)c1C#N,x,x,x,-5.5
c1ccc(COC(CN2CCCCCC2)CN2CCCCCC2)cc1,3.2,2.5,17.7,-0.8
Cc1ccc2nsnc2c1NC(=O)c1ccc([N+](=O)[O-])o1,x,x,x,5.0
CCS(=O)(=O)C1=NN2C(=N)/C(=C\c3ccc(SCc4ccco4)o3)C(=O)N=C2S1,26.4,8.4,63.5*,u
O=[N+]([O-])c1ccc(N=Nc2ncc[nH]2)cc1,x,x,x,-2.1
CCC(=O)Nc1sc2c(c1C(=O)OC)CCN(Cc1ccccc1)C2,x,x,x,91.8*
CCC(C)(C)n1nnnc1C(c1cc2cc(C)cc(C)c2[nH]c1=O)N1CCN(Cc2ccc3c(c2)OCO3)CC1 (stereo unspecified),5.5,-2.6,0.3,6.4
Cc1cc(Nc2c(C)n(C)n(-c3ccccc3)c2=O)n2c(nc3cc(F)c(F)cc32)c1C#N,19.6,2.4,29.6,96.3*
CCCn1nc(C(=O)Oc2ccc3c(C)cc(=O)oc3c2)c2ccccc2c1=O,43.0,88.4*,15.7,6.5
Cn1c(=O)c2nc(NCc3ccccc3)cnc2n(C)c1=O,11.5,37.9,3.1,75.1*
SMILES,Runt-CBFb FRET,Runt-SMMHC FRET,Hck-Nef inh,RanGTP-Imp inh
O=C(NCc1ccccc1F)c1ccc2c(c1)OCO2,1.1,0.7,-0.9,15.9*
CC1=Nc2ccccc2/C1=C/c1nc(-c2ccc(C)s2)oc1O,-17.4,-35.9,8.5,37.0*
CC(=O)Nc1ccc(S(=O)(=O)N2CCN(C(=O)c3ncoc3-c3ccc(F)cc3)CC2)cc1,x,x,x,3.5
CN(C)CCN1C(=O)C(=O)/C(=C(/O)c2ccc3c(c2)OCCO3)C1c1ccccn1 (stereo unspecified),1.7,-1.1,13.9,24.3*
COC(=O)c1c(NC(=O)CCCC(=O)O)sc(C)c1C,0.5,-0.9,-1.7,-1.5
N#Cc1c(-c2ccccc2)nc(SCC(=O)N2c3ccccc3Sc3ccccc32)[nH]c1=O,-5.6,-9.9,82.0*,-0.9
COc1ccccc1CNS(=O)(=O)c1ccc2c(c1)NC(=O)C(C)S2 (stereo unspecified),x,x,x,-0.2
O=c1oc2ccc3ccccc3c2cc1-c1nnc(-c2ccccc2)o1,76.1*,38.6,1.9,121.7*
CSc1ccc(C2C(C(=O)c3ccco3)=C(O)C(=O)N2c2nnc(SC)s2)cc1 (stereo unspecified),x,x,x,-6.6
COc1ccc(-c2cc(=O)oc3cc(OCC(=O)NCc4ccccn4)ccc23)cc1,x,x,x,-5.5
N#C/C(=C\c1c(N2CCC(C(N)=O)CC2)nc2ccccn2c1=O)S(=O)(=O)c1ccc(Cl)cc1,-9.7,-8.6,-0.5,3.9

# From PubChem
